In paper PMC4115637 (Pharmacology Research & Perspectives, 2014):
Where a chain is given by its changes, count along the chain named.

Tests used:
Format in all cases: cell-based
[1] = target: T1, TRPV3 in HaCaT cells (Homo sapiens, UniProt Q8NET8); test: Calcium flux in HaCaT cells
T1 sequence (Q8NET8 1-790): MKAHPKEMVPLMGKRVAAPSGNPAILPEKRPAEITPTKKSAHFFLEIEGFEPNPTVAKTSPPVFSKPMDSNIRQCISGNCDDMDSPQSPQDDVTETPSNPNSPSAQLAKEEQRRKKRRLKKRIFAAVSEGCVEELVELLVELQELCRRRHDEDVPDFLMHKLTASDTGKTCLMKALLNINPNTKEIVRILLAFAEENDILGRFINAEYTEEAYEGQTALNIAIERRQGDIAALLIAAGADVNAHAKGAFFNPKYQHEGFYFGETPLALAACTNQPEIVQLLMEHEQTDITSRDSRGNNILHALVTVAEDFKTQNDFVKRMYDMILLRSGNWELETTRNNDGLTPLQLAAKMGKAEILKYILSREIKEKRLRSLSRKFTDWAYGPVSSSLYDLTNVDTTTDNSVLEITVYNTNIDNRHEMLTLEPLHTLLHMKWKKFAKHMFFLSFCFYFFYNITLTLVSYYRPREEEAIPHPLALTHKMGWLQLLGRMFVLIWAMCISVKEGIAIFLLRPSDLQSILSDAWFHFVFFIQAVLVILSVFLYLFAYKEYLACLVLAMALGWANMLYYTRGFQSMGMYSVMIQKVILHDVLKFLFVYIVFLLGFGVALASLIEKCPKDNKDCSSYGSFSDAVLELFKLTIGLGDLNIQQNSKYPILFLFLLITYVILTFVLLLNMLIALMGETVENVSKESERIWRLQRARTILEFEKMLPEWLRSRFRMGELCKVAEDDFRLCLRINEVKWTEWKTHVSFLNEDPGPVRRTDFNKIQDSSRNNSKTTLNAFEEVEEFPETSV

[2] = target: human TRPV4 (Homo sapiens, UniProt Q9HBA0); test: Calcium flux in HEK-293 cells overexpressing TRPV4; settings: concentrations up to 1 mmol/L
Sequence of human TRPV4 (Q9HBA0 whole entry): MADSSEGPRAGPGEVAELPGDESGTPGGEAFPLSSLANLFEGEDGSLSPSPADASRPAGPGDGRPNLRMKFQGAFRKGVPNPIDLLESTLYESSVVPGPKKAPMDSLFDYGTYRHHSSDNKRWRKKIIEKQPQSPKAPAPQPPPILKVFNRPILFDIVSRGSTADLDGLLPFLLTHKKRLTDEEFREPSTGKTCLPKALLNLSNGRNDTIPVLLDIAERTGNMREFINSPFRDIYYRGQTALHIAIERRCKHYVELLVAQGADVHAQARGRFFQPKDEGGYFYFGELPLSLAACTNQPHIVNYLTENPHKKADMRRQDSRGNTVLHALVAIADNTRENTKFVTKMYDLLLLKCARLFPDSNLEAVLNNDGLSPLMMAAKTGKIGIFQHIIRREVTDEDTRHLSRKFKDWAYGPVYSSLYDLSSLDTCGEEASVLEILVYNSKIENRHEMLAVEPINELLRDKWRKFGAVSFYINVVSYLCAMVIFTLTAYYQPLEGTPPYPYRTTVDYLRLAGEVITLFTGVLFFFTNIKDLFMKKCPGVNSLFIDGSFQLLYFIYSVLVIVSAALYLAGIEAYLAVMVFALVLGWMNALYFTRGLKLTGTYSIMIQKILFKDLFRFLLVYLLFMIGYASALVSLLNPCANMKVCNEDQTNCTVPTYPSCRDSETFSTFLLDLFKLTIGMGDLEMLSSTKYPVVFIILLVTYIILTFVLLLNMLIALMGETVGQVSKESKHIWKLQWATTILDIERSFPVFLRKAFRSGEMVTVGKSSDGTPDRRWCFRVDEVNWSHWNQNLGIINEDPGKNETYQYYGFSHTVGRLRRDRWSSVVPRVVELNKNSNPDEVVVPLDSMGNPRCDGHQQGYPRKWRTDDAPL

[3] = target: T2, human TRPV3 (Homo sapiens, UniProt Q8NET8); test: Whole-cell recordings in TRPV3-overexpressing HEK-293 cells; settings: 250 μmol/L, 500 μmol/L, 1 mmol/L; negative holding potential
T2 sequence (Q8NET8 1-790): T1 sequence (Q8NET8 1-790)
In short: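 HEK-293 cells stably overexpressing human TRPV3 were plated on concanavalin A-coated coverslips and used within 24 h. Whole-cell voltage clamp at −60 or −70 mV with 3–5 MΩ pipettes. External saline: NaCl/KCl/MgCl2/HEPES/glucose/2 mmol/L CaCl2, pH 7.4. CsCl/EGTA internal, pH 7.3. Test compound was perfused or injected, with a fresh cell for each recording. Peak versus basal inward current was compared by one-tailed paired t-test.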

[4] = target: T3, TRPV3-H426N (Homo sapiens, UniProt Q8NET8, H426N); test: Calcium flux in HEK-293 cells transiently transfected with TRPV3-H426N
T3 sequence (Q8NET8 1-790 H426N): T1 sequence (Q8NET8 1-790) with H426N

[5] = target: human TRPV1 (Homo sapiens, UniProt Q8NER1); test: Calcium flux in HEK-293 cells overexpressing TRPV1; settings: concentrations up to 1 mmol/L
Sequence of human TRPV1 (Q8NER1 whole entry): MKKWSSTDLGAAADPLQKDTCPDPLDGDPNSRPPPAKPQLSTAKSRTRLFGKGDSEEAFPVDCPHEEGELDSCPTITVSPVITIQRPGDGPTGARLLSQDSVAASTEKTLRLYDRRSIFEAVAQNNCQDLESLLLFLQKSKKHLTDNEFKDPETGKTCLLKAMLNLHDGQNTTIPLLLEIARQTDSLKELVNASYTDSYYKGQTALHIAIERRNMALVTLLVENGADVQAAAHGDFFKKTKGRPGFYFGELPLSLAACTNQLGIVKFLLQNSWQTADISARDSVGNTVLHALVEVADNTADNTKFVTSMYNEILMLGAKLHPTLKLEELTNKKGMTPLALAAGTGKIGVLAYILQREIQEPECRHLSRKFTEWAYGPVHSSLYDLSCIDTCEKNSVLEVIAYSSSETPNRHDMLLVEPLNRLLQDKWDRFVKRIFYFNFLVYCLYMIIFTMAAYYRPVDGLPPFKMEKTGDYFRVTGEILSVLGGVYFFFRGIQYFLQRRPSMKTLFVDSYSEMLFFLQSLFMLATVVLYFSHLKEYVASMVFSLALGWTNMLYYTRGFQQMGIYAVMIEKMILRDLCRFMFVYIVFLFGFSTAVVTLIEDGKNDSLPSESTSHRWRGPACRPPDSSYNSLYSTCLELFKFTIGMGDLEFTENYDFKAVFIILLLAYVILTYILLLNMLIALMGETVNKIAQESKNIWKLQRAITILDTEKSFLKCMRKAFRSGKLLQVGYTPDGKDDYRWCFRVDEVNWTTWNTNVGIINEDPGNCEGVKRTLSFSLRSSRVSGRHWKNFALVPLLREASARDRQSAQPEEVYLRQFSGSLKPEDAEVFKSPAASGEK

[6] = target: human TRPA1 (Homo sapiens, UniProt O75762); test: Calcium flux in HEK-293 cells overexpressing TRPA1; settings: concentrations up to 1 mmol/L
Sequence of human TRPA1 (O75762 whole entry): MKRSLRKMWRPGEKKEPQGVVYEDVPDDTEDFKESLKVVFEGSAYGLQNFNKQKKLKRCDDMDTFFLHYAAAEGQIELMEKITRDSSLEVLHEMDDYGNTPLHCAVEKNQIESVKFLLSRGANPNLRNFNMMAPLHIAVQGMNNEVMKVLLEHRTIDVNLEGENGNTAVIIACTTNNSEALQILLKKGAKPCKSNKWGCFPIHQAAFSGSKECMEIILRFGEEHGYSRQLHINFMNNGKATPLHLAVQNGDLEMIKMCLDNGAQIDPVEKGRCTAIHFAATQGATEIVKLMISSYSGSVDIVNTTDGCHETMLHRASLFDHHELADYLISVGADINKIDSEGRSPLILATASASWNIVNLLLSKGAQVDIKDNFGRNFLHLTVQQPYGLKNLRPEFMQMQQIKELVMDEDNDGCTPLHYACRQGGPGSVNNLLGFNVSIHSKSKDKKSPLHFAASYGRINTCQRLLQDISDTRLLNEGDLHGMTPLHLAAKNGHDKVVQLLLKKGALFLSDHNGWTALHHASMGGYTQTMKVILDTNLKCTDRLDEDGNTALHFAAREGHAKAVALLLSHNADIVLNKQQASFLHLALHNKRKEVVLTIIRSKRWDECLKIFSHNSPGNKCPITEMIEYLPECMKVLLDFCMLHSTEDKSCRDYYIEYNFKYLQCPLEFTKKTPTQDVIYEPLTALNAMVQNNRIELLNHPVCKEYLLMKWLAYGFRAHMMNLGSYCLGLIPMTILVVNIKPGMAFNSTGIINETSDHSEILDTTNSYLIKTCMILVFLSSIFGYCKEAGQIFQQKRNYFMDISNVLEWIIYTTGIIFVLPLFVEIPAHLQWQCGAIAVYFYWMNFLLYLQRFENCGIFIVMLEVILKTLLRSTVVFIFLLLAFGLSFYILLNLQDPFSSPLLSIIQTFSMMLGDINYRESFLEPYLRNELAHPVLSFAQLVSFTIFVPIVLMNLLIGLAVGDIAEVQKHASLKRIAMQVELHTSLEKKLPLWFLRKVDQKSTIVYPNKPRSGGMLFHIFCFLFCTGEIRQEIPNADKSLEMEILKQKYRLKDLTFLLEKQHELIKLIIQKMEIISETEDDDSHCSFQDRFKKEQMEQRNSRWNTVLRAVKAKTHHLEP

[7] = target: T2, human TRPV3; test: Calcium flux in TRPV3 overexpressing HEK-293 cells; settings: HEK-293 cells overexpressing TRPV3
[8] = target: T2, human TRPV3; test: Re-evaluation of screening hits as TRPV3 agonists; settings: Table 1
[9] = target: human TRPM8 (Homo sapiens, UniProt Q7Z2W7); test: Calcium flux in HEK-293 cells overexpressing TRPM8; settings: concentrations up to 1 mmol/L
Sequence of human TRPM8 (Q7Z2W7 whole entry): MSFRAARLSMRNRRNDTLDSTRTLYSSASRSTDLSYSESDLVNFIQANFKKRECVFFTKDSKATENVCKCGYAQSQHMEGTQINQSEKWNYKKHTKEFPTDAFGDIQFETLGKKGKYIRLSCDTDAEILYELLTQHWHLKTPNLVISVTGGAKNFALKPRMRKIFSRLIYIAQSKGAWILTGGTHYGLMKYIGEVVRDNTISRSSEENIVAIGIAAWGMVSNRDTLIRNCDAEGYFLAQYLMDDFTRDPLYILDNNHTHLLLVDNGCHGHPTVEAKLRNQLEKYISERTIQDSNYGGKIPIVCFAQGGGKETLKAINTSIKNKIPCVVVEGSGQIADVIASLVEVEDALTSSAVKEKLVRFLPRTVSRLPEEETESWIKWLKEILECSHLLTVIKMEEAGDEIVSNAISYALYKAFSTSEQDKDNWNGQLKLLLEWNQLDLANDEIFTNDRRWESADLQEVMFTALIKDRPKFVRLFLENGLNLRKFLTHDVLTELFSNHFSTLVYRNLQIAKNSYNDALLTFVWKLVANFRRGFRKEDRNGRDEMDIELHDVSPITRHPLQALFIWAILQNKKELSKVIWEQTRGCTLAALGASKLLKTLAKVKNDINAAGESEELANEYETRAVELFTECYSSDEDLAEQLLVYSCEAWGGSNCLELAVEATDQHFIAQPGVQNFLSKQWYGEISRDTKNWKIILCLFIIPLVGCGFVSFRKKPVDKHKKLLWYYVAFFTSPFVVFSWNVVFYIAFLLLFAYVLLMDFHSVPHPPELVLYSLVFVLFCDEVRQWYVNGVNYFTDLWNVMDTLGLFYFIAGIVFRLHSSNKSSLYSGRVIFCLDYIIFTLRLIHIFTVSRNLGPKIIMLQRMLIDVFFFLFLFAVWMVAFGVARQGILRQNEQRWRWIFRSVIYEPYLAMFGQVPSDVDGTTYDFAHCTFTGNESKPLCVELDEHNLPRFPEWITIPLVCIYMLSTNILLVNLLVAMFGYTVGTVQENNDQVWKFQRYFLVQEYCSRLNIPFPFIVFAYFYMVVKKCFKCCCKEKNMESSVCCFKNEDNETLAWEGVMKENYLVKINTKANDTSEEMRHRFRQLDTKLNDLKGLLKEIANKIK

- EC50 [1]: 605 µM
- maximum change in fluorescence relative to ionomycin ([1]; HaCaT cells): ~80%
- activation of TRPV4 [2]: not observed
- inward currents [3]: dose-dependently induced inward currents
- calcium flux in TRPV3-H426N relative to TRPV3-WT ([4]; agonist 100 μmol/L): reduced activation relative to TRPV3-WT
- calcium flux in TRPV3-H426N relative to TRPV3-WT ([4]; agonist 200 μmol/L): did not reduce TRPV3 activation
- activation of TRPV1 [5]: not observed
- activation of TRPA1 [6]: not observed
- lowest concentration with detectable change in TRPV3 activity [7]: ~30 µmol/L
- Comment(s): re-evaluation as TRPV3 agonist [8]: TRPV3-selective agonist
- activation of TRPM8 [9]: not observed
Structure (SMILES): CCN(CC)CCOC(=O)C(c1ccccc1)C1CCCCC1 (centres unmarked) [drofenine]
